# Screens: PubChem BioAssay, several laboratories
# Lung fibro prol: antiproliferative effect on LL 47 fibroblasts – human, LL 47 cells, CellTiter-Glo luminescence, primary screen. LL 47 human lung fibroblast viability, ATP luminescence; hits give low values. viability, % at 10 µM. hit rate 1.1% among 85,000. AID 719, 2007;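 active = viability at or below 50% in the single dose screen; inactive = viability above 50%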;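 also: compound exposure lasted 72 h before the ATP readout; 100% = median luminescence of untreated cell-only wells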
#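 Material: human lung fibroblast line LL 47, low passage; Evaluation: viability percentage against median untreated-cell control; Buffer or medium: 15% FBS in IMEM; Incubation: 72 h compound exposure at 37 °C after overnight plating; Dosing: 0.1% DMSO in all compound wells; Measured by: CellTiter-Glo luminescence.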
# PTEN del growth: growth suppression of PTEN-null HCT116, primary screen, cell-based, CellTiter-Glo | viability, % at 10 µM | hit rate 1.2% among 140,000 | HCT116 PTEN-null viability, 60 h; hits give low values;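 active = viability at or below a set limit, 4 SD under the median of all tested compounds, cut at about 3.7% in these data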;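 also: PTEN knockout HCT116 line with beta catenin targeted HCT116 as companion control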
# HUVEC prolif 384: inhibitors of HUVEC proliferation, primary screen, cell-based, 384-well. CellTiter-Glo luminescence, 72 h; hits give low values. viability, % at 10 µM (by protocol). hit rate 1.1% among 86,000;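 active = viability at or below 30%; inactive = viability above 30%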;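 also: 100% = median luminescence of DMSO-only cell control wells on each plate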
# HCT116 bCat-KO: primary screen for growth suppressors in beta-catenin knockout HCT116 cells (colon tumor, human) | AID 818, 2007 | viability, % at 10 µM | HCT116 beta-catenin knockout viability, CellTiter-Glo, 60 h; hits give low values | hit rate 1.5% among 140,000;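 active = viability at or under a set limit, the compound median less 4 SD, cut at about 6% in these data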;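 also: 0% = Hyamine 1622 control at 20 µM and 100% = untreated cell control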
# Pyk2 oligo antag: antagonists of Pyk2 self-association, primary screen, Q293 cells, FERM NanoBiT luminescence, HTS; hits give low values; z-score (the deposit names both 25 µM and 10 µM); hit rate 0.83% among 99,000; AID 1347419, 2020;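 active = Z-score of -3 or lower, scaled per plate to the spread of control and sample wells; inactive = z-score above -3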;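 also: negative z-score means lost luminescence so less FERM oligomerization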
# H69AR growth 86K: proliferation blockers of H69AR lung cancer cells, primary screen, cell-based, human, 86K library. H69AR lung tumor viability, ATP luminescence, 72 h; hits give low values. viability, % at 10 µM. hit rate 6% among 85,000. AID 598, 2007;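 active = viability at or below 40%; inactive = viability above 40%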;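 also: multidrug resistant small cell line overexpressing MRP-1 efflux transporter; 100% = mean luminescence of untreated control wells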
# Numbers without * were called inactive; nt = not tested or not shown. Shown is part of a subset that was picked to be rich in hits.
SMILES,Lung fibro prol,PTEN del growth,HUVEC prolif 384,HCT116 bCat-KO,Pyk2 oligo antag,H69AR growth 86K
Cc1ccc(C2CC(c3ccc(NS(C)(=O)=O)cc3)=NN2C(=O)c2ccco2)cc1 (stereo not drawn),nt,82.6,nt,84.8,nt,nt
Cc1ccc(-c2ccccc2NC(=O)CCl)o1,99.4,44.2,83.8,22.9,0.04,0.1*
O=S(=O)(c1ccc(Cl)cc1)N1c2ccccc2Oc2nc3ccccc3nc21,81.6,64.7,80.4,80.8,-2.09,54.6
CCc1c(C)c(C#N)c2nc3ccccc3n2c1NCc1ccco1,91.8,76.8,85.0,82.8,0.09,35.6*
CCCC(C)NS(=O)(=O)c1ccc(OC)c(C)c1 (stereo not drawn),112.3,97.3,110.7,98.7,-1.12,95.7
Cc1ccc(NC(=O)CC(O)(C(F)(F)F)C(F)(F)F)cc1,95.7,90.0,109.9,100.5,-0.75,21.9*
CCOC(=O)C(Cc1ccccc1)C(=O)Nc1cccc2ccccc12 (stereo not drawn),nt,85.0,nt,89.3,nt,nt
Cc1sc2nc(CN3CCCC3)nc(N3CCN(S(=O)(=O)c4cccs4)CC3)c2c1C,69.8,38.7,6.4*,33.5,-0.24,66.9
CCOC(=O)N1CCN(S(=O)(=O)c2ccc(C(=O)Nc3nc4ccccc4s3)cc2)CC1,84.2,73.0,67.7,68.0,0.51,13.2*
COC(=O)C(Sc1nc(C)cc(C)c1C#N)c1ccccc1 (stereo not drawn),nt,98.9,nt,111.6,-1.23,nt
Cc1ccc(S(=O)(=O)NCCCCCC(=O)Nc2cccc(C)c2)cc1,nt,86.5,nt,89.8,nt,nt
CCCn1nc(C(=O)N2CC(=O)Nc3ccccc32)c2ccccc2c1=O,62.5,26.7,55.2,30.6,-0.68,25.2*
CC(C)(C)n1nnnc1CN1CCSCC1,102.3,96.4,102.4,93.2,-0.17,93.3
S=C(Nc1ccc(Cl)c(Cl)c1)NC1CCN(Cc2ccccc2)CC1,nt,7.9,nt,3.8*,1.27,nt
N#CC1=C(N)Oc2c(ccc3ccccc23)C1c1cccs1 (stereo not drawn),52.7,12.1,21.7*,11.3,nt,17.2*
CCCCCSc1nc(N2CCOCC2)c2c(c1C#N)CC(C)(C)OC2,82.6,69.1,91.1,80.0,-0.53,33.0*
O=C(c1noc2c1CCc1ccccc1-2)N1CCc2ccccc2C1,102.0,96.8,126.8,97.0,nt,98.2
Cc1ccc(S(=O)(=O)Nc2cccc3c2CCCC3)cc1,nt,84.0,nt,97.6,nt,nt
Cc1cc(C)cc(OCC(=O)OC/C(O)=C(\C#N)c2nc3ccccc3[nH]2)c1,nt,5.5,nt,3.9*,nt,nt
N#Cc1nc(-c2cccc3ccccc23)oc1NCCN1CCCCC1,52.9,47.4,5.1*,56.7,-0.7,12.6*
CCOC(=O)c1c(C)[nH]c(C(=O)OCC(=O)Nc2cc(Cl)ccc2OC)c1C,66.4,11.8,65.4,9.8,0.15,2.6*
COCc1ccc(O)c2ncccc12,3.0*,2.1*,6.0*,2.2*,-0.4,1.1*
CCn1cc(C(=O)NCc2ccccn2)c(=O)c2cc(F)c(N3CCN(C)CC3)cc21,101.7,91.5,100.3,85.5,0.09,72.3
COc1ccc(Cn2c(C)c(C)c(C#N)c2NC(=O)Nc2cccc(Cl)c2)cc1,93.2,78.7,61.0,79.1,0.22,36.2*
Cn1c(N/N=C/c2cc3ccccc3nc2Cl)nc2ccccc21,nt,62.9,nt,60.4,nt,nt
SMILES,Lung fibro prol,PTEN del growth,HUVEC prolif 384,HCT116 bCat-KO,Pyk2 oligo antag,H69AR growth 86K
CCOC(=O)c1cnn(-c2ncnc3c2cnn3Cc2ccccc2)c1N,91.5,nt,20.1*,nt,nt,25.7*
CCOC(=O)c1cnn(-c2cc(C(C)(C)C)nc3c(-c4ccccc4)c(C)nn23)c1N,99.0,91.0,81.8,98.9,1.5,86.4
CC(=O)NCCC(=O)Nc1sc2c(c1-c1nc3ccccc3[nH]1)CCCC2,99.6,74.8,77.5,74.6,0.84,36.1*
Cc1ccc(O)c(N=NC2=C(O)CC(C)(C)CC2=O)c1,nt,5.0,nt,4.4*,nt,nt
CCCNC(=O)c1ccc(C2SCC(=O)N2CCc2ccccc2)cc1 (stereo not drawn),nt,82.6,nt,83.1,nt,nt
COc1ccccc1C1CC(c2c(-c3ccccc3)c3cc(Cl)ccc3[nH]c2=O)=NN1S(C)(=O)=O (stereo not drawn),93.6,1.9*,25.9*,2.0*,-1.77,8.3*
Cc1nc(Nc2nc(CSc3ccc(Cl)cc3)cc(=O)[nH]2)nc2ccccc12,nt,58.9,nt,72.2,nt,nt
COc1ccc(-n2nnnc2SCC#CCO)cc1,100.4,86.2,54.2,88.0,-0.49,17.9*
CCOC(=O)N1CCN(C(=O)COc2cccc3c2CCN(Cc2ccccc2F)C3=O)CC1,nt,83.1,nt,86.0,nt,nt
CC(Oc1ccc(Cl)cc1Cl)C(=O)Nc1ccc2oc(-c3ccncc3)nc2c1 (stereo not drawn),84.6,41.2,50.6,31.8,-3.23*,74.3
O=C(c1ccccc1)c1coc2ccc(O)c(Cl)c12,93.6,86.8,88.7,86.7,-1.25,61.7
CCOC(=O)c1c(NC(=O)c2c(Br)cnn2CC)sc(C)c1C,89.1,87.4,68.5,100.0,0.54,70.5
O=C(CSc1ncnc2c1nnn2-c1ccc(F)cc1)NCC1CCCO1 (stereo not drawn),97.5,28.2,90.1,5.8*,-0.22,48.9
CCCS(=O)(=O)n1nc(-c2ccc(Br)cc2)cc1N,97.0,79.9,106.7,85.3,nt,82.2
Cc1ccc(NC(=O)CC2S/C(=N/c3nccs3)N(C)C2=O)c(C)c1 (stereo not drawn),107.0,98.0,100.7,90.8,0.03,96.4
O=Cc1ccccc1OCCOc1ccccc1C=O,54.4,10.6,47.2,15.4,-0.4,23.2*
COc1ccccc1-c1nnc(SCC(=O)Nc2nc(-c3ccccc3)cs2)n1C,100.5,77.7,81.8,62.4,-3.21*,86.4
COc1ccc(Nc2nc(-c3sc(N)nc3C)cs2)cc1,85.2,93.4,69.1,96.0,0.15,29.3*
COc1ccc(OC)c(-n2nnnc2SCC(=O)Nc2ccc3c(c2)OCCO3)c1,81.8,101.6,18.4*,101.8,-0.06,43.0
COCCn1c(SCC(=O)NCc2ccco2)nnc1C(C)C,105.0,88.8,97.0,84.2,-0.1,94.9
O=C(CCNc1cc(Cl)cc(Cl)c1)c1ccco1,100.3,55.0,90.2,12.1,1.08,83.2
Cc1c(/C=C(\C#N)c2nn(-c3ccccc3)c(N)c2C#N)c2ccccc2n1Cc1ccc(F)cc1,65.0,57.3,36.4,58.8,-2.65,9.6*
O=C(CCCCn1c(=O)[nH]c2ccccc2c1=O)NCCC1=CCCCC1,107.6,94.2,95.0,79.7,0.97,100.5
CCC1CSC(Nc2ccc(C(=O)/C=C/c3ccc(OC)c(OC)c3)cc2)=N1 (stereo not drawn),nt,3.4*,nt,3.0*,nt,nt
CCOC(=O)c1ccccc1NC(=O)CN(c1ccccc1OC)S(C)(=O)=O,103.0,80.3,97.6,97.7,-0.49,73.6
